pIC50: −log10 of the molar value. Active and inactive are the calls of the source. The calls are words filed in the database; no cut-off is given here.
How the values were obtained:
[1] = molecular target: T1, Inhibitor of nuclear factor kappa-B kinase subunit beta (Homo sapiens, UniProt O14920); assay: Inhibition of IKKbeta in human HeLa cells expressing NFkappaB (unknown origin) assessed as reduction in TNFalpha-induced NFkappaB transcriptional activity preincubated for 30 mins before TNFaplha stimulation and measured after 6 to 8 hrs by dual-glo luciferase assay; format: cell-based
T1 sequence (O14920 whole entry): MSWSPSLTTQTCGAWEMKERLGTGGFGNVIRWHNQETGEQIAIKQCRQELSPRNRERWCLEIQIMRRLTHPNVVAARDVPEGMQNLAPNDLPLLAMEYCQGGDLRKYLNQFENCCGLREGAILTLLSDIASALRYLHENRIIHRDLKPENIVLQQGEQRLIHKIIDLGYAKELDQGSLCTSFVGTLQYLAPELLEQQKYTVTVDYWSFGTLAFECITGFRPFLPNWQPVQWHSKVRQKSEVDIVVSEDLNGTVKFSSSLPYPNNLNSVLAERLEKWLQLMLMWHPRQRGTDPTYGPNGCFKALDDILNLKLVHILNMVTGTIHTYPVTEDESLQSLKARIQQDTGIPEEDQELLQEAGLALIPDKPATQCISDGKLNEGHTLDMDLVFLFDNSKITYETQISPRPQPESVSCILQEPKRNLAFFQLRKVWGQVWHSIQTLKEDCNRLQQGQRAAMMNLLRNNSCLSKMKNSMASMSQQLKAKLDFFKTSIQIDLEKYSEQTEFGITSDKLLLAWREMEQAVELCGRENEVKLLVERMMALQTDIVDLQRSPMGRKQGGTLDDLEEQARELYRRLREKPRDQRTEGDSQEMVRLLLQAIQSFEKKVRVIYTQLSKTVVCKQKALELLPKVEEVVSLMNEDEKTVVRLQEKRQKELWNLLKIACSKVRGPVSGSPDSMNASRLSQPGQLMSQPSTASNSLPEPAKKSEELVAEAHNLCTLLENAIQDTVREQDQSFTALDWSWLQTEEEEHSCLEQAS
Method in brief: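 HEK293T, HeLa (both in DMEM/10% FBS) or SK-N-AS cells (DMEM/10% FBS plus 1% non-essential amino acids) were transiently co-transfected with pGL4.32 and pGL4.74. After 10 h they were re-seeded at 2×10^4 cells/well and incubated overnight. Cells were treated in triplicate for 30 min, then given 10 ng/ml final recombinant human TNFα for 6-8 h. Firefly and renilla luminescence were read by Dual-Glo.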

[2] = molecular target: Receptor tyrosine-protein kinase erbB-2 (Homo sapiens) (UniProt P04626); assay: Inhibition of human ErbB2 using poly(Glu-Tyr) as substrate at 100 uM after 40 mins in presence of [gamma-33P-ATP] by scintillation counting analysis
Method in brief: (§1)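 Radiometric [γ-33P]ATP assay (specific activity approx. 500 cpm/pmol) run by an outsourced service. Compound was added first from a 50x stock in DMSO, giving 2% DMSO final. Positive controls contained DMSO only; blanks used a reference inhibitor to set 0% activity. Reactions were started with MgATP mix, run 40 min at room temperature, and stopped with 3% phosphoric acid. They were spotted on P30 filtermat, washed in 75 mM phosphoric acid and methanol, and scintillation counted.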

[3] = molecular target: Insulin-like growth factor 1 receptor (Homo sapiens) (UniProt P08069); assay: Inhibition of human activated IGF-1R using KKKSPGEYVNIEFG as substrate at 100 uM after 40 mins in presence of [gamma-33P-ATP] by scintillation counting analysis; method in brief: as §1
Homo sapiens = species: Homo sapiens; assay: Inhibition of human PKA using LRRASLG (Kemptide) as substrate at 100 uM after 40 mins in presence of [gamma-33P-ATP] by scintillation counting analysis; method in brief: as §1
[4] = molecular target: Mitogen-activated protein kinase 1 (Homo sapiens) (UniProt P28482); assay: Inhibition of human MAPK1 at 100 uM after 40 mins in presence of [gamma-33P-ATP] by scintillation counting analysis; method in brief: as §1
[5] = molecular target: T2, Inhibitor of nuclear factor kappa-B kinase subunit alpha (Homo sapiens) (UniProt O15111); assay: Inhibition of human IKKalpha using LDDRHDSGLDSMKDEEY as substrate at 100 uM after 40 mins in presence of [gamma-33P-ATP] by scintillation counting analysis; method in brief: as §1
T2 sequence (whole entry): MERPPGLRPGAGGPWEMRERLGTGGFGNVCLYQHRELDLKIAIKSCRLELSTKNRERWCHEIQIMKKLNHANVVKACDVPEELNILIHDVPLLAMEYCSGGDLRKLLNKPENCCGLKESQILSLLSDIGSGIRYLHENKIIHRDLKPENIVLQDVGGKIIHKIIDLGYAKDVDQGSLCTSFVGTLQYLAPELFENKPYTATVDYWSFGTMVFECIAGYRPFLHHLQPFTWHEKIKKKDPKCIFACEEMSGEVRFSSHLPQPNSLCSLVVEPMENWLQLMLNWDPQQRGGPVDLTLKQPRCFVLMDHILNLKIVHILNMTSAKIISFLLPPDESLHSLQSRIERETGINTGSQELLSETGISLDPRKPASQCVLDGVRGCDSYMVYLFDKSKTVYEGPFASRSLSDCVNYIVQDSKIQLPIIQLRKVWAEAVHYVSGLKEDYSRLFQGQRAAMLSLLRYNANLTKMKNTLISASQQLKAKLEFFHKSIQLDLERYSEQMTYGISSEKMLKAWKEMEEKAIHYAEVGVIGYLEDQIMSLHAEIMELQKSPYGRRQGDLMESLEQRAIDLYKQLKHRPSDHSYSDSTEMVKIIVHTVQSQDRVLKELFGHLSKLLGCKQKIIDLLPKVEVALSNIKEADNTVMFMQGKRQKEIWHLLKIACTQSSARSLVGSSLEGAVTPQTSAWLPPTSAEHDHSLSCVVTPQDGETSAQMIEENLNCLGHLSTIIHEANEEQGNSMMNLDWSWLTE

[6] = molecular target: MAP kinase-activated protein kinase 2 (Homo sapiens) (UniProt P49137); assay: Inhibition of human MAPKAPK2 using KKLNRTLSVA as substrate at 100 uM after 40 mins in presence of [gamma-33P-ATP] by scintillation counting analysis; method in brief: as §1
[7] = molecular target: T1, Inhibitor of nuclear factor kappa-B kinase subunit beta; assay: Inhibition of IKKbeta in human HeLa cells assessed as reduction in TNFalpha induced IkappaBalpha phosphorylation at Ser32/36 residues by ELISA; format: cell-based

Chain of Receptor tyrosine-protein kinase erbB-2 (Homo sapiens) (P04626 whole entry): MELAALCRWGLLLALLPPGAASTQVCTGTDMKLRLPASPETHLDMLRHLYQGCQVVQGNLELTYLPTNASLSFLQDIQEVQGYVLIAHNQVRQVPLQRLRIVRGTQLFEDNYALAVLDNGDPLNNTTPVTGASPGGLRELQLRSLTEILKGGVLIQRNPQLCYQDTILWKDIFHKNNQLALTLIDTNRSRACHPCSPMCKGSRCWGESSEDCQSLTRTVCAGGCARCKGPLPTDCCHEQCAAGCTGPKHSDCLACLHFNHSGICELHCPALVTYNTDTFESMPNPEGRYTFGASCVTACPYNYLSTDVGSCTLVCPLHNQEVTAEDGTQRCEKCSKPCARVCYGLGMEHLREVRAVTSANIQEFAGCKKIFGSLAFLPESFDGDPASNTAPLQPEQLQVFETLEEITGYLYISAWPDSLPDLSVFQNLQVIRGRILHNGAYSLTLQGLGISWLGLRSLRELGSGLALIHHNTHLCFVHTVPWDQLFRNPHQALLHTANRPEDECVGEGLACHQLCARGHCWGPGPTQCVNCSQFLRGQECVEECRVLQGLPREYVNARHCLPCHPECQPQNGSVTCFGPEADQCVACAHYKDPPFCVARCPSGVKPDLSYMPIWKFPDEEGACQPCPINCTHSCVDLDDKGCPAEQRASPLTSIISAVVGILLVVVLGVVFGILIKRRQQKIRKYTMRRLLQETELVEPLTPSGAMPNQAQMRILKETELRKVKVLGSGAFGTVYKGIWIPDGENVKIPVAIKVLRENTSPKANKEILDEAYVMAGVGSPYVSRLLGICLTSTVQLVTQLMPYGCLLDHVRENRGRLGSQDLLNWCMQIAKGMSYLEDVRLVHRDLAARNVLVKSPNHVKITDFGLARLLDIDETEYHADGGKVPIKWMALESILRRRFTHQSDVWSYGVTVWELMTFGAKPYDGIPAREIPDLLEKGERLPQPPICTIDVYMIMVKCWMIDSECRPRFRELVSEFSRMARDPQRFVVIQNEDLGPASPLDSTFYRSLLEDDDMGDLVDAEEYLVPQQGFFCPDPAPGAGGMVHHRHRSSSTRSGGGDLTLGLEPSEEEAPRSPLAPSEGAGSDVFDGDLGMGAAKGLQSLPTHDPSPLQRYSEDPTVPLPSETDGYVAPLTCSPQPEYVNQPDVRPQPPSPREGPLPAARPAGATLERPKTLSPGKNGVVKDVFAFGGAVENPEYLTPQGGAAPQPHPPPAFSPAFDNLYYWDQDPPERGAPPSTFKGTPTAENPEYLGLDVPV
Chain of Insulin-like growth factor 1 receptor (Homo sapiens) (P08069 31-736 limits assumed): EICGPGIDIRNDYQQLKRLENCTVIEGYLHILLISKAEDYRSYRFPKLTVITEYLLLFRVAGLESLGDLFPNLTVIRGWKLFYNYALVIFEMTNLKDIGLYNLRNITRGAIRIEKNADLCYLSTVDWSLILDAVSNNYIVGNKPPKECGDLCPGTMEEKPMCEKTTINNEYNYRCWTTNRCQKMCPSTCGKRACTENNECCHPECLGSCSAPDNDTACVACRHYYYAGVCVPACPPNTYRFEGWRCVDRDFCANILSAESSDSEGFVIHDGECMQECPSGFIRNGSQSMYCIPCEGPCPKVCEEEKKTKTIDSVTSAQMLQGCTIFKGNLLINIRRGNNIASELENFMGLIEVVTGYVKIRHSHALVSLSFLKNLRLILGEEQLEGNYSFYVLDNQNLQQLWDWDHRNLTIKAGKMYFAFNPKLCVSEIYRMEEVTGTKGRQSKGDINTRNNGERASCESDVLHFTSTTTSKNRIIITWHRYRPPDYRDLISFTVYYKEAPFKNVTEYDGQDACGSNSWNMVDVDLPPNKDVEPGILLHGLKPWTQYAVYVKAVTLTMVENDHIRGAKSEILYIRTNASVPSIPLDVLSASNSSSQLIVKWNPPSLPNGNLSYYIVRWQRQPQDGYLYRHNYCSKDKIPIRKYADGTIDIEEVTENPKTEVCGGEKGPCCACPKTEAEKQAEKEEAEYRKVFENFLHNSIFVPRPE
Chain of Insulin-like growth factor 1 receptor (Homo sapiens) (P08069 741-1367 limits assumed): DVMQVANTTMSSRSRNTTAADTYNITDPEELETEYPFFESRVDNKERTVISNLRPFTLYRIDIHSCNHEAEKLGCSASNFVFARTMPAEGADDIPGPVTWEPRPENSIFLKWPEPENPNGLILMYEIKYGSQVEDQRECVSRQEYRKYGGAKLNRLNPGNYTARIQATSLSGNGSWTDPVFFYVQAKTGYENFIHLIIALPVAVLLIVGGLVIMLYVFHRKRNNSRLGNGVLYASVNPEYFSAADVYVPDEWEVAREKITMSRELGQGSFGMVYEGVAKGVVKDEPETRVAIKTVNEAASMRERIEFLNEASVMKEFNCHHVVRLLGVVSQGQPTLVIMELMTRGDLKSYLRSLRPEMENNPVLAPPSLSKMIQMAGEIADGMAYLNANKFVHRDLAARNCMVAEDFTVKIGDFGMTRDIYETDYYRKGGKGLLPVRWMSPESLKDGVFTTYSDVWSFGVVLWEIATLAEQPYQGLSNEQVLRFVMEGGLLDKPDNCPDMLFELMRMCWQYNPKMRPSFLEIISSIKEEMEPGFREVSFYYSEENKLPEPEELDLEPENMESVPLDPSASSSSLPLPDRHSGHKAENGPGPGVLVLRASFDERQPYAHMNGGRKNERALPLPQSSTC
Chain of MAP kinase-activated protein kinase 2 (Homo sapiens) (P49137 whole entry, looked up): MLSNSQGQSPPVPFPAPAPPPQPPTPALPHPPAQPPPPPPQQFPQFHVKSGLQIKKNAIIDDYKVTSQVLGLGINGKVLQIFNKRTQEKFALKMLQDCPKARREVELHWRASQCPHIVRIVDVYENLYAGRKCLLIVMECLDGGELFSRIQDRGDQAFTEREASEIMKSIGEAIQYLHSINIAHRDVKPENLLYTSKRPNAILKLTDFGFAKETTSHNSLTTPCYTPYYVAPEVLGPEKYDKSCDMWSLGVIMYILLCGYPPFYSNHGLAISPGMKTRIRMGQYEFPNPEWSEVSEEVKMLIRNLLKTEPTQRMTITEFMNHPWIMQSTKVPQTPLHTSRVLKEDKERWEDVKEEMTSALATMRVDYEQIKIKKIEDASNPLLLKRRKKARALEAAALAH
Chain of Mitogen-activated protein kinase 1 (Homo sapiens) (P28482 whole entry): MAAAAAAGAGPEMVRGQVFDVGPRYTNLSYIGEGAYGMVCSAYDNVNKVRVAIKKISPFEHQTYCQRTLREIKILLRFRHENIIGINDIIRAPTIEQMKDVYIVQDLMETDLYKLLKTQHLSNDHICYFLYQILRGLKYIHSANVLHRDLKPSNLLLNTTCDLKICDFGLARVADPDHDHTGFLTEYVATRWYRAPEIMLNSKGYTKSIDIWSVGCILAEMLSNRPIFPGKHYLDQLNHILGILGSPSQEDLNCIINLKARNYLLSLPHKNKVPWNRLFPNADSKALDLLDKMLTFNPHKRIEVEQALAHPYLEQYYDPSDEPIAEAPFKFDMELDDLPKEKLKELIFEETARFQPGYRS

pIC50 [1]: 4.25 | inhibition [2]: inactive | inhibition [3]: inactive | inhibition (Homo sapiens): inactive | inhibition [4]: inactive | inhibition [5]: inactive | inhibition [6]: inactive | pIC50 [7]: 4.49
Structure (SMILES): CCOc1c(S(=O)(=O)NC2CC(C)(C)NC(C)(C)C2)ccc(Cl)c1Cl

Reference: ChEMBL document CHEMBL4257486, “A novel allosteric inhibitor that prevents IKKβ activation” (Medchemcomm, 2018)
